Among the data in ChEMBL document CHEMBL4513216, “Probing the Open Global Health Chemical Diversity Library for Multistage-Active Starting Points for Next-Generation Antimalarials” (ACS Infect Dis, 2020) are cytotoxicity values, retold here.

The nature of this series: Toxicity liver stage against HepG2, at 10uM. Format: cell-based. Further details: test concentration 10 uM, cell line HepG2-A16-CD81EGFP. The settings on record: human, HepG2-A16-CD81EGFP cells; read-out: INHIBITION
In short, it runs like this:
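Uninfected HepG2-A16-CD81EGFP cells, 3 × 10^3 per well, 1536-well, plated on prespotted compound at 10 μM final, parasite-free screening media added to match infected plates; puromycin 10 μM positive, DMSO 0.5% negative; run in parallel with 48 h PbLuc assay at 37 °C, 5% CO2; viability by CellTiter-Glo luminescence, normalized to controls.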
With `CC(C)C(=O)NC1CCCN(C(=O)c2cc(Cl)ccc2O)C1` (stereo not given), the cytotoxicity at 10 µM is -11.4%.

Take `COc1ccc(C(CNC(=O)c2cnc(C)cn2)N2CCOCC2)cc1` (stereo not given): the cytotoxicity at 10 µM turned out to be 3.04%.

In the case of `CC(C#N)CSc1ccccc1NCC(=O)NCc1cccs1` (stereo not given), the cytotoxicity at 10 µM is 2.13%.

Regarding `Cc1cc(C(O)CCNC(=O)c2ccc(Cl)s2)c(C)o1` (stereo not given), the cytotoxicity at 10 µM is -1.22%.

In the case of `COCC(Nc1ncnc2sc(C)c(C)c12)c1ccnn1C` (stereo not given), the cytotoxicity at 10 µM is -4.53%.

For the molecule `O=C(NCC(=O)N1CCCC1)c1nc(Cc2c(Cl)cccc2Cl)no1`, the cytotoxicity at 10 µM was 2.63%.

With `CCOCCCn1c(NC(=O)c2ccnc(C)n2)nc2ccccc21`, the cytotoxicity at 10 µM was -21.1%.

As for `CC(C)c1noc(CCC(=O)NC(C)c2ccccn2)n1` (stereo not given), the cytotoxicity at 10 µM is -5.86%.

`CSCC1CCCN(c2ncnc3oc(C)nc23)C1` (stereo not given): the cytotoxicity at 10 µM worked out at 4.03%.

As to `CC(=O)N1CCCC2(C1)CN(c1nncs1)CCO2` (stereo not given), the cytotoxicity at 10 µM was -102%.

For the molecule `CCc1ccc(C(C)NC(=O)c2ccc(CS(C)(=O)=O)o2)cc1` (stereo not given), the cytotoxicity at 10 µM is -3.07%.

In the case of `CCOC(=O)c1sc2ccsc2c1CNC(=O)COC`, the cytotoxicity at 10 µM was determined as 1.51%.

On to `Cc1cc(C)n(CC2CN(CCOc3ccccc3C#N)CCO2)n1` (stereo not given), for which the cytotoxicity at 10 µM was -3.71%.

As to `CC(C)N(C)Cc1cnc2n1CCN(C(=O)Cc1ccccn1)C2`, the cytotoxicity at 10 µM is -0.405%.

With `Cc1ccc(C(=O)N2C[C@@H]3C[C@@H](c4nnc(C5CC5)o4)O[C@@H]3C2)s1`, the cytotoxicity at 10 µM was -133%.

`CC(C)(C)C(=O)N[C@H]1C[C@@H](Cc2cc(CN3CCOCC3)on2)C1(C)C`: the cytotoxicity at 10 µM is -7.15%.

Consider `CCCn1cc(NC(=O)c2ccc(N(C)CC)cc2)ccc1=O`, for which the cytotoxicity at 10 µM is -0.704%.

In the case of `Cc1nc(C(=O)N2CCOCC2)cc(N2CCC(C(N)=O)CC2)n1`, the cytotoxicity at 10 µM stood at 1.82%.

Regarding `N#Cc1c2n(c3c(=O)[nH]cnc13)CCCCC2`, the cytotoxicity at 10 µM came out at 5.5%.

Turning to `c1csc(CN2CCOCC3(CCN(C4CCOCC4)C3)C2)n1` (stereo not given), the cytotoxicity at 10 µM is 0.487%.

`Cc1cnn(C2CN(Cc3ccc4c(c3)OCCO4)C2)c1`: the cytotoxicity at 10 µM turned out to be 16.3%.

In the case of `CCN1C(=O)CCC12CCC(NC(=O)c1ccncc1F)CC2` (stereo not given), the cytotoxicity at 10 µM came to 0.758%.

On to `Cc1ccc(C2CCCCCN2C(=O)Nc2cn[nH]c2)o1` (stereo not given), for which the cytotoxicity at 10 µM is 5.16%.

With `O=C(Cc1cn2ccsc2n1)N1CCCC(n2ccnc2)C1` (stereo not given), the cytotoxicity at 10 µM was -8.22%.

Consider `Cc1csc(-c2cccc(NC(=O)N3CCOCC3)c2)n1`, for which the cytotoxicity at 10 µM was -6.35%.

With `Cc1cc(S(=O)(=O)N(C)CC(N)=O)ccc1Br`, the cytotoxicity at 10 µM was determined as 15%.

As to `CNC(=O)C1Cn2ccnc2C2(CCN(c3ccc(C)nn3)CC2)O1` (stereo not given), the cytotoxicity at 10 µM is -137%.

Turning to `CN1CC(=O)N(C2CCNCC2)Cc2c(NCC(C)(C)C)ncnc21`, the cytotoxicity at 10 µM stood at 6.2%.

Turning to `CN(C)C(=O)N1CCC(c2nc3ccc(-c4ccccc4)cn3n2)CC1`, the cytotoxicity at 10 µM is 5.9%.

Consider `c1cc(CC2CCCNC2)nc(NCCc2cnccn2)c1` (stereo not given), for which the cytotoxicity at 10 µM was 3.64%.

Take `CC(C)c1noc(CS(=O)(=O)CC(=O)NCCOc2ccccc2)n1`: the cytotoxicity at 10 µM was -10%.

In the case of `Cc1ncsc1C(=O)N(C)Cc1ccccc1`, the cytotoxicity at 10 µM was -6.92%.

As for `O=S(=O)(c1ccccc1)N1CCN(CCn2ccnc2)CC1`, the cytotoxicity at 10 µM was -21.6%.

As to `O=C(CN1CCC(c2cccc(F)c2)C1)NCC(F)(F)F` (stereo not given), the cytotoxicity at 10 µM is -10.4%.

On to `CCCc1noc(CCCC(=O)N2CCCC(n3ccnc3C)C2)n1` (stereo not given), for which the cytotoxicity at 10 µM is -2.5%.

On to `COC(=O)c1ccc(S(=O)(=O)NCC(C)(O)c2cccs2)cc1` (stereo not given), for which the cytotoxicity at 10 µM was -6.87%.

On to `CCC(NC(=O)CNC(=O)OC)c1cc(F)ccc1F` (stereo not given), for which the cytotoxicity at 10 µM was -5.03%.

`CCn1cc(NS(=O)(=O)c2ccc(F)cc2)c(C(=O)NCC(C)C)n1`: the cytotoxicity at 10 µM is 6.6%.

In the case of `Cc1ncc(CNC(=O)Cc2ccc(Cl)cc2)c(C2CCCN2C)n1` (stereo not given), the cytotoxicity at 10 µM is -0.696%.

As to `CN(C)C(=O)C1OC2(CCN(C(=O)c3ccco3)CC2)c2ccccc21` (stereo not given), the cytotoxicity at 10 µM came to 4.93%.
